Assay results as given in ChEMBL document CHEMBL3745596, “Chlorophenoxy aminoalkyl derivatives as histamine H(3)R ligands and antiseizure agents” (Bioorg Med Chem, 2016).
The source made the active and inactive calls.

What was measured:
[1] = tested on: Mus musculus; assay: Anticonvulsant activity in CF1 albino mouse assessed as protection against maximal electroshock-induced seizure at 10 mg/kg, ip after 0.5 hrs; format: functional, organism-based
Method in brief: (§1)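 Male CF-1 mice dosed ip as suspension in 0.5% methylcellulose. Corneal electrodes deliver 60 Hz alternating current, 50 mA for […], after a drop of 0.5% tetracaine HCl in 0.9% NaCl per eye. Protection means abolition of hindlimb tonic extension; scored as protected/tested, or ED50 with 95% confidence interval.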

[2] = tested on: Mus musculus; assay: Neurotoxicity in ip dosed CF1 albino mouse after 0.25 hrs by rotarod test; format: toxicity, organism-based; conditions: in vivo
Method in brief: (§2)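 Rotarod neurotoxicity in male albino CF-1 mice dosed ip with compound suspended in 0.5% methylcellulose. Animal placed on a 1 inch diameter knurled plastic rod rotating at 6 rpm. Neurotoxicity scored when the animal falls off three times within 1 min. Readout is number of animals toxic/number tested at the stated time after dosing.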

[3] = tested on: Mus musculus; assay: Anticonvulsant activity in CF1 albino mouse assessed as protection against 6 Hz-psychomotor-induced seizure at 60 mg/kg, ip after 4 hrs; format: functional, organism-based
Method in brief: (§3)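 Male CF-1 mice, ip suspension in 0.5% methylcellulose. Corneal stimulation 0.2 ms monopolar rectangular pulses at 6 Hz, 32 mA for 3 s via constant-current device; mice without minimal clonic phase seizure counted protected. Groups of four; read at 0.25, 0.5, 1, 2, 4 h; result as protected/tested.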

[4] = tested on: Rattus norvegicus; assay: Anticonvulsant activity in Sprague-Dawley rat assessed as protection against maximal electroshock-induced seizure at 30 mg/kg, po; format: functional
[5] = tested on: Mus musculus; assay: Anticonvulsant activity in CF1 albino mouse assessed as protection against maximal electroshock-induced seizure at 100 mg/kg, ip after 0.5 hrs; format: functional, organism-based; method in brief: as §1
[6] = tested on: Rattus norvegicus; assay: Protective index, ratio of TD50 for ip dosed Sprague-Dawley rat to ED50 for ip dosed Sprague-Dawley rat assessed as protection against maximal electroshock-induced seizure after 1 hr; format: functional
Method in brief: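 PI = TD50/ED50. Male CF-1 mice or male Sprague–Dawley rats given compound ip as 0.5% methylcellulose suspension. MES: 60 Hz corneal current, 50 mA mice or 150 mA rats, for […] after tetracaine eye drops; protection is abolition of hindlimb tonic extension.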

[7] = tested on: Mus musculus; assay: Neurotoxicity in CF1 albino mouse at 300 mg/kg, ip after 4 hrs by rotarod test; format: toxicity, organism-based; conditions: in vivo
Method in brief: as §2, with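 “dosing. TD50 with 95% confidence interval from the quantitative study.” for “dosing.”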

[8] = target: Histamine H3 receptor (Homo sapiens, UniProt Q9Y5N1); assay: Displacement of [3H]-Nalpha-methylhistamine from human recombinant histamine H3 receptor expressed in HEK293 cells after 90 mins; format: cell-based
Sequence of Histamine H3 receptor (Q9Y5N1 whole entry): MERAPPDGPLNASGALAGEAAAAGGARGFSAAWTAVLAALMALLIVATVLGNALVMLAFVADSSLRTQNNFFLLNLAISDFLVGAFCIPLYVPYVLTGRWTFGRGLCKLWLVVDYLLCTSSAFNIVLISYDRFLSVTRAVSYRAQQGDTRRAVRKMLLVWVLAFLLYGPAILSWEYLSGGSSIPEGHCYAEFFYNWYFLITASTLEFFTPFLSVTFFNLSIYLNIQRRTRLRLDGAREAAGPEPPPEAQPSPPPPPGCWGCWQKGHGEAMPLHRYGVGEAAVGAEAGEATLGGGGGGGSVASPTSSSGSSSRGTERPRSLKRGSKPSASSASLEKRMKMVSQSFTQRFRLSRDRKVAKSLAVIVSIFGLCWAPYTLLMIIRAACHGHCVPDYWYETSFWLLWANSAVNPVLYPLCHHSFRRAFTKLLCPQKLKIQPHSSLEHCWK

[9] = tested on: Rattus norvegicus; assay: Neurotoxicity in Sprague-Dawley rat at 30 mg/kg, ip after 0.25 hrs by rotarod test; format: toxicity, organism-based; conditions: in vivo
Method in brief: (§4)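 Male Sprague–Dawley rats given compound ip as a suspension in 0.5% methylcellulose, groups of four. Rotarod: 1 inch knurled rod at 6 rpm; three falls within 1 min counts as neurotoxic. Scored as number toxic/number tested at pretreatment times between 0.25 and 4 h, or at the stated time.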

[10] = tested on: Mus musculus; assay: Neurotoxicity in ip dosed CF1 albino mouse after 0.5 hrs by rotarod test; format: toxicity, organism-based; conditions: in vivo
Method in brief: as §2, with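 “dosing. TD50 with 95% confidence interval from the quantitative study.” for “dosing.”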

[11] = tested on: Rattus norvegicus; assay: Neurotoxicity in Sprague-Dawley rat at 30 mg/kg, ip after 0.5 hrs by rotarod test; format: toxicity, organism-based; conditions: in vivo; method in brief: as §4
[12] = tested on: Mus musculus; assay: Anticonvulsant activity in CF1 albino mouse assessed as protection against 6 Hz-psychomotor-induced seizure at 30 mg/kg, ip after 0.25 to 4 hrs; format: functional, organism-based; method in brief: as §3
[13] = tested on: Mus musculus; assay: Protective index, ratio of TD50 for ip dosed CF1 albino mouse to ED50 for ip dosed CF1 albino mouse assessed as protection against maximal electroshock-induced seizure after 0.25 hrs; format: functional
[14] = tested on: Mus musculus; assay: Anticonvulsant activity in CF1 albino mouse assessed as protection against subcutaneous pentetrazole-induced seizure at 30 mg/kg, ip after 0.5 hrs; format: functional, organism-based
Method in brief: (§5)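 Male CF-1 mice, ip in 0.5% methylcellulose; pentetrazole at CD97 (85 mg/kg) injected subcutaneously in a loose fold of neck skin. Observed 30 min; absence of even a threshold seizure (single clonic spasm lasting at least 5 s) counted as protection. Scored protected/tested, or ED50.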

[15] = tested on: Rattus norvegicus; assay: Neurotoxicity in Sprague-Dawley rat at 30 mg/kg, ip after 1 hr by rotarod test; format: toxicity, organism-based; conditions: in vivo; method in brief: as §4
[16] = tested on: Rattus norvegicus; assay: Neurotoxicity in ip dosed Sprague-Dawley rat after 0.5 hrs by rotarod test; format: toxicity, organism-based; conditions: in vivo
[17] = tested on: Mus musculus; assay: Anticonvulsant activity in CF1 albino mouse assessed as protection against subcutaneous pentetrazole-induced seizure at 300 mg/kg, ip after 0.5 hrs; format: functional, organism-based; method in brief: as §5
[18] = tested on: Rattus norvegicus; assay: Anticonvulsant activity in ip dosed Sprague-Dawley rat assessed as protection against subcutaneous pentetrazole-induced seizure after 0.5 hrs; format: functional
[19] = tested on: Mus musculus; assay: Neurotoxicity in CF1 albino mouse at 60 mg/kg, ip after 1 to 4 hrs by rotarod test; format: toxicity, organism-based; conditions: in vivo
Method in brief: as §2, with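 “dosing. TD50 with 95% confidence interval from the quantitative study.” for “dosing.”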

[20] = tested on: Mus musculus; assay: Anticonvulsant activity in CF1 albino mouse assessed as protection against maximal electroshock-induced seizure at 100 mg/kg, ip after 4 hrs; format: functional, organism-based; method in brief: as §1
[21] = tested on: Mus musculus; assay: Anticonvulsant activity in CF1 albino mouse assessed as protection against subcutaneous pentetrazole-induced seizure at 100 mg/kg, ip after 0.5 hrs; format: functional, organism-based; method in brief: as §5
[22] = tested on: Rattus norvegicus; assay: Neurotoxicity in Sprague-Dawley rat at 30 mg/kg, ip after 4 hrs by rotarod test; format: toxicity, organism-based; conditions: in vivo; method in brief: as §4
[23] = tested on: Mus musculus; assay: Neurotoxicity in CF1 albino mouse at 30 mg/kg, ip after 0.5 hrs by rotarod test; format: toxicity, organism-based; conditions: in vivo
Method in brief: as §2, with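 “dosing. TD50 with 95% confidence interval from the quantitative study.” for “dosing.”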

[24] = tested on: Mus musculus; assay: Anticonvulsant activity in CF1 albino mouse assessed as protection against subcutaneous pentetrazole-induced seizure at 30 mg/kg, ip after 4 hrs; format: functional, organism-based; method in brief: as §5
[25] = tested on: Mus musculus; assay: Anticonvulsant activity in CF1 albino mouse assessed as protection against maximal electroshock-induced seizure at 30 mg/kg, ip after 0.5 hrs; format: functional, organism-based; method in brief: as §1
[26] = tested on: Mus musculus; assay: Neurotoxicity in CF1 albino mouse assessed as unable to grasp rotarod, death, diarrhea, loss of righting reflux and clonic seizure at 100 mg/kg, ip after 0.5 hrs by rotarod test; format: toxicity, organism-based; conditions: in vivo
Method in brief: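 Male albino CF-1 mice dosed ip with compound suspended in 0.5% methylcellulose, then placed on a 1-inch knurled plastic rod turning at 6 rpm. A fall three times within 1 min counted as neurotoxicity. Observations were made at 0.5 h and 4 h after dosing. Result given as animals showing toxicity per animals tested, with the kind of toxicity recorded.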

[27] = tested on: Mus musculus; assay: Neurotoxicity in CF1 albino mouse at 10 mg/kg, ip after 0.5 hrs by rotarod test; format: toxicity, organism-based; conditions: in vivo
Method in brief: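 Rotarod neurotoxicity in male CF-1 mice dosed ip as 0.5% methylcellulose suspension: mouse placed on 1 inch knurled rod rotating at 6 rpm; toxicity when the animal falls off three times within 1 min, with other signs noted. Scored as toxic/tested at 0.5 h and 4 h.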

[28] = tested on: Mus musculus; assay: Anticonvulsant activity in CF1 albino mouse assessed as protection against maximal electroshock-induced seizure at 3 mg/kg, ip after 0.5 hrs; format: functional, organism-based; method in brief: as §1
[29] = tested on: Rattus norvegicus; assay: Anticonvulsant activity in Sprague-Dawley rat assessed as protection against maximal electroshock-induced seizure at 30 mg/kg, ip after 2 hrs; format: functional, organism-based

Structure (SMILES): CC1CCCN(CCCCCCCOc2ccc(Cl)cc2)C1.O=C(O)C(=O)O (centres undefined)
- Activity [1]: inactive
- TD50 (median neurotoxic dose) [2]: 48.28 mg/kg
- Activity [3]: inactive
- Activity [4]: 25%
- Activity [5]: Active
- Ratio TD50/ED50 [6]: 3.8
- Activity [7]: Non-toxic
- Ki [8]: 180 nM
- Activity [9]: Non-toxic
- ED50 [10]: 5.35 mg/kg
- Activity [11]: Non-toxic
- Activity [12]: inactive
- Ratio TD50/ED50 [13]: 3
- Activity [14]: inactive
- Activity [15]: Non-toxic
- ED50 [16]: 50.35 mg/kg
- Activity [17]: inactive
- ED50 [18]: > 50 mg/kg
- Activity [19]: Non-toxic
- Activity [20]: Active
- Activity [21]: inactive
- Activity [22]: Non-toxic
- Activity [23]: Non-toxic
- Activity [24]: inactive
- Activity [25]: Active
- Activity [26]: Toxic
- Activity [27]: Non-toxic
- Activity [28]: inactive
- Activity [29]: Active
